From PMC3288198 (ACS Chemical Biology, 2011)
“Also recorded” adds a separate entry of the source. Where two headings read alike, the source gives them in different places. Where a SMILES comes first, the peptide text is derived from it. The star is where a group is joined. Cbz = O=C(OCc1ccccc1)*

What was measured:
FLT-3 and STAT5 = test: Western blot of FLT-3 and STAT5 levels in MV4-11 cells; type: cell-based, human; settings: for effect on FLT-3 and STAT5 protein levels: 3 hr post-treatment
How it was run: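 MV4-11 cells cultured with 10% heat-inactivated FBS at 37°C, 5% CO2. Exposed to a concentration series of test compound, harvested 3 hr post-treatment. Lysed in low-salt Tris pH 7.4 buffer containing 1 μM TSA and sonicated. Lysates denatured in LDS and run on 4–12% gradient gels. Blots probed for FLT-3, STAT5, Erk and phospho-Erk; HRP secondary with ECL detection.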

[1] = system: mitogen stimulated proliferating PBMC; test: MTS cell proliferation assay, proliferating PBMC; type: cell-based, human; settings: proliferating PBMC vs AML cells ex vivo
[2] = system: acetylated histone H3 and H4; test: Western blot of acetylated histone H3/H4 in MV4-11 cells; type: cell-based, human
How it was run: (§1)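 MV4-11 cells (10% heat-inactivated FBS, 37°C, 5% CO2) treated with test compound at a range of concentrations. Washed in cold HBSS and lysed 30 min in low-salt Tris pH 7.4 buffer with protease/phosphatase inhibitors and 1 μM TSA, then sonicated. LDS-denatured lysates run on 4–12% gradient gels. Probes: acetyl-H3, acetyl-H4, total H3, acetyl-α-tubulin, tubulin. HRP secondary, ECL read-out.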

ubiquitinated protein = test: Western blot of total ubiquitinated protein in MV4-11 cells; type: cell-based, human; settings: within 3 hr
Hsp90 acetylation [3] = test: Immunoprecipitation/immunoblot of Hsp90 acetylation in MV4-11 cells; type: cell-based, human; settings: 3 hr post-treatment
How it was run: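 MV4-11 AML cells (10% heat-inactivated FBS, 37°C, 5% CO2) treated with test compound, harvested 3 hr post-treatment. Cells washed in cold HBSS, lysed 30 min in low-salt buffer (50 mM Tris-HCl pH 7.4, 150 mM NaCl, 10% glycerol, Triton X-100, protease/phosphatase inhibitors, 1 μM TSA), then sonicated. Hsp90 pulled down on Hsp90-conjugated beads for 1 hr. Blots probed for Hsp90, acetyl-lysine and acetyl-Hsp90 K69.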

acetylated tubulin [4] = test: Western blot of acetylated tubulin in PBMC; type: cell-based, human; settings: PBMC from normal donors, 3 hr post-treatment
acetylated tubulin [5] = test: Western blot of acetylated tubulin in MV4-11 cells; type: cell-based, human
How it was run: as §1

[6] = system: full panel of human recombinant HDAC enzymes; test: Inhibition profile over full panel of HDACs; type: biochemical
How it was run: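 Panel of recombinant human HDAC1–11, 12-point titration of test compound per isozyme. Substrates: AMC-K(Ac)GL for HDAC1, 2, 3/N-CoR2, 6 and 10; AMC-K(TFA)GL for HDAC4, 5, 7, 8, 9 and 11. Peptidase-released MCA fluorescence at ex 355/em 460 nm, normalised to controls. IC50 by non-linear regression.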

HDAC6 [7] = target: T1, HDAC6 (Homo sapiens, UniProt Q9UBN7); test: HDAC deacetylase homogenous fluorescence assay, HDAC6; type: biochemical; settings: for concentration above which HDAC6 was inhibited: data not shown
T1 sequence (Q9UBN7 1-1215): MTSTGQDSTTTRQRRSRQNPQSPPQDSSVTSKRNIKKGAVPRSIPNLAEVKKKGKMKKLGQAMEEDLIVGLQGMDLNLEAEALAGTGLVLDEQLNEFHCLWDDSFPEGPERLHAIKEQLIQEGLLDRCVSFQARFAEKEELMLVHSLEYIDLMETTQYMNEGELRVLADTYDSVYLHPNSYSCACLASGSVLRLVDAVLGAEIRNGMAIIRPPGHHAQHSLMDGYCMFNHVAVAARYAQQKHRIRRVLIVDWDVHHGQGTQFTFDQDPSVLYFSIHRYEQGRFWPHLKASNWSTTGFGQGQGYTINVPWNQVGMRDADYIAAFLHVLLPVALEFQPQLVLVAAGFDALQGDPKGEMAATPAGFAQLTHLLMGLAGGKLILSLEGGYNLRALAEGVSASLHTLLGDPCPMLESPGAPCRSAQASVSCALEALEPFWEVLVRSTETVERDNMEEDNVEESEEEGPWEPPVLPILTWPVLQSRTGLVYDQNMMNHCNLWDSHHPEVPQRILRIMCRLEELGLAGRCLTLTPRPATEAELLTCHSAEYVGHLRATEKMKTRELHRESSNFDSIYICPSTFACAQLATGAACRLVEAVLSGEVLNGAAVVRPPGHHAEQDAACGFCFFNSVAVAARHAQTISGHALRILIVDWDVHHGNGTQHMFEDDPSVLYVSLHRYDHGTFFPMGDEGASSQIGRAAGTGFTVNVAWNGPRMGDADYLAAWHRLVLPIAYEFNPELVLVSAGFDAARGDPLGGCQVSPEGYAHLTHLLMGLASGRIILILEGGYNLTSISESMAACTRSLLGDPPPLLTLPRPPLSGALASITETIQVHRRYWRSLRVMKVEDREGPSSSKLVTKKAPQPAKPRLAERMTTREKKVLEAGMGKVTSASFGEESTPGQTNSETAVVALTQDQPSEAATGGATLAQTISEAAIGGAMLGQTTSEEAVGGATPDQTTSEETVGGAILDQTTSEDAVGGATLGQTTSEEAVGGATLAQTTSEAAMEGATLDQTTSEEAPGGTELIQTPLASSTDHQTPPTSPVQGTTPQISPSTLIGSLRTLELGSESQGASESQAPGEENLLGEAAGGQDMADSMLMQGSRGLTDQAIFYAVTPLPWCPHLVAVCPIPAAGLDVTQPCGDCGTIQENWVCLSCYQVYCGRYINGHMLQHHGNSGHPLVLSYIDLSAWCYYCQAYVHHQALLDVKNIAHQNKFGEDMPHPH
How it was run: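 Baculovirus-expressed recombinant human enzyme (HDAC3 as HDAC3/N-CoR2 complex) incubated with serially diluted test compound over a 12-point titration. Substrate: acetylated AMC-K(Ac)GL. Deacetylated product cleaved by lysine peptidase to free MCA, read at ex 355/em 460 nm. Data normalised to control plate by plate. IC50 and SD from non-linear regression; Ki via Cheng-Prusoff, Ki = IC50/(1+[S]/Km).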

Hsp90 acetylation [8] = settings: 16 hrs post inhibitor treatment; cited from earlier work
HDAC6 [9] = settings: cited from earlier work

| Compound | effect on acetylated histone H3/H4 levels [2] | induction of Hsp90 acetylation (Hsp90 acetylation [3]) | effect on FLT-3 and STAT5 protein levels (FLT-3 and STAT5) | induction of acetylated tubulin (acetylated tubulin [5]) | further results |
| --- | --- | --- | --- | --- | --- |
| CC(C)C[C@@H](C=O)NC(=O)[C@H](CC(C)C)NC(=O)[C@H](CC(C)C)NC(=O)OCc1ccccc1 [MG132] (Cbz-Leu-Leu-Leu-aldehyde) |  |  |  |  | prevention of STAT5 degradation caused by HDAC6 inhibition (FLT-3 and STAT5; 10 μM MG132 co-treatment): did not prevent STAT5 degradation; rescue of FLT-3 degradation caused by HDAC6 inhibition (FLT-3 and STAT5; 10 μM MG132 co-treatment): rescued |
| O=C1C=C(NCc2ccccc2)C(=O)c2ccccc21 [NQN-1, 2-benzyl-amino-naphthoquinone] | without an increase in histone H3 and H4 acetylation; also recorded: unexpectedly caused a decrease in acetylated histone H4 | induces Hsp90 acetylation | decrease within 3 hr | selectively induced hyperacetylated tubulin | selectivity, proliferating PBMC over AML (MV4-11) cell toxicity [1]: 4 fold; total ubiquitinated protein level (ubiquitinated protein): increase in total ubiquitinated protein level; tubulin acetylation level in PBMC (acetylated tubulin [4]): did not increase; HDAC inhibition profile / selectivity over the panel [6]: did not inhibit other HDACs in our panel; IC50 (HDAC6 [7]; read-out: HDAC6 IC50, 12 point titration, acetylated substrate): 5.54 ± 0.9 µM; Ki (HDAC6 [7]; read-out: HDAC6 Ki, converted from IC50 using Cheng-Prusoff equation): 1.3 ± 0.22 µM |
| O=C(CCCCCCC(=O)Nc1ccccc1)NO [SAHA, Suberoylanilide hydroxamic acid] | induces both acetylated tubulin and histone | did not induce Hsp90 acetylation | did not induce Hsp90 acetylation or reduce FLT-3 and STAT5 levels | induces both acetylated tubulin and histone |  |
| CC(/C=C/C(=O)NO)=C\[C@@H](C)C(=O)c1ccc(N(C)C)cc1 [TSA] |  | did not induce Hsp90 acetylation | did not induce Hsp90 acetylation or reduce FLT-3 and STAT5 levels |  |  |
| CC1=C(C/C=C(\C)CCC[C@H](C)CCC[C@H](C)CCCC(C)C)C(=O)c2ccccc2C1=O [Vitamin K1] |  |  |  |  | concentration above which HDAC6 was inhibited (HDAC6 [7]): above 200 μM |
| Cc1ccc(NC(=O)CCCCCC(=O)Nc2ccccc2N)cc1 [inhibitor 106] | only induces hyperacetylated histone H3/H4 | did not induce Hsp90 acetylation | did not induce Hsp90 acetylation or reduce FLT-3 and STAT5 levels |  |  |
| O=C(CCCCCCC(=O)Nc1ccc([C@H]2O[C@@H](CSc3nc(-c4ccccc4)c(-c4ccccc4)o3)C[C@@H](c3ccc(CO)cc3)O2)cc1)NO [tubacin] | decreases in acetylated histones |  |  |  | induction of Hsp90 acetylation (Hsp90 acetylation [8]): does not significantly increase Hsp90 acetylation |
| CN1CCc2c(c3ccccc3n2Cc2ccc(C(=O)NO)cc2)C1 [tubastatin A] | decreases in acetylated histones | No induction of Hsp90 acetylation |  | higher induction of tubulin acetylation | selectivity for HDAC6 over HDAC1 (HDAC6 [9]): > 1000 |
| CC1=CC(=O)c2ccccc2C1=O [vitamin K3, 2-methyl-naphthoquinone] |  |  |  |  | HDAC inhibition profile / selectivity over the panel [6]: selectively inhibited HDAC6 and HDAC8 at low μM; IC50 (HDAC6 [7]): 25 µM |
| Vitamin K2 |  |  |  |  | concentration above which HDAC6 was inhibited (HDAC6 [7]): above 200 μM |
